# Test results from PubChem BioAssay AID651560 (Sanford-Burnham Center for Chemical Genomics, 2012).
# Hit rate of the full screen: of about 360,000 compounds, about 820 (0.23%) were called active.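 The calls were made as follows: active = compounds that cut the enzyme signal by at least half of the control window in the single-dose screen; inactive = the rest.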 The sample as a whole holds a higher share of actives than the screen did.
# Target: Low molecular weight phosphotyrosine protein phosphatase (Homo sapiens) (UniProt P24666)
# Experiment: inhibition of human LMPTP-A enzyme – biochemical, fluorescence intensity, uHTS, primary screen (AID 651560);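 also: plate controls were DMSO wells with enzyme plus substrate for no effect and substrate without enzyme for full effect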
# Details: recombinant LMPTP-A, OMFP fluorogenic substrate, at 20 µM, active compounds read high
# How it was run: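 Test system – LMPTP-A enzyme · Amount – LMPTP-A at 0.625 nM final in the reaction · Buffer or medium – Bis-Tris pH 6.0, DTT, detergent · Reagent – OMFP 400 µM · Doses – single 20 µM dose · Schedule – reaction 50 min, room temperature, dark · Detection – fluorescence intensity of OMFP turnover product · Evaluation – percent inhibition versus substrate-only and uninhibited controls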
# Low molecular weight phosphotyrosine protein phosphatase (Homo sapiens), sequence (P24666 whole entry, looked up): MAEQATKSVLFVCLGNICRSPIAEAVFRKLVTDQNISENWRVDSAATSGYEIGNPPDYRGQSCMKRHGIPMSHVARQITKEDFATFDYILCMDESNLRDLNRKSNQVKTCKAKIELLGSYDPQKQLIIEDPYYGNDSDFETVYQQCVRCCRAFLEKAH
row,SMILES,inhibition
1,CCOP(=O)(OCC)C(Nc1cccc(C)c1)c1ccc(F)cc1 (centres undefined),0.494% (inactive)
2,Cc1ccc(C(=O)N/C(=C\c2ccco2)C(=O)N2CCSCC2)cc1C,-0.858% (inactive)
3,Cc1ccccc1OCC(=O)NNC(=O)c1ccc(-n2cncn2)c([N+](=O)[O-])c1,-1.02% (inactive)
4,O=C(CC(=O)N/N=C\c1cccc(Cl)c1Cl)NCc1ccccc1,-1.17% (inactive)
5,Cc1sc2ncnc(SCC(=O)Nc3ccc(CN4CCCC4)cc3)c2c1C,23.7% (inactive)
6,O=C(NCc1ccc2c(c1)OCO2)c1c(O)nc2sccn2c1=O,53.5% (active)
7,COc1ccc(-c2oc3ncn(Cc4ccco4)c(=N)c3c2-c2ccc(OC)cc2)cc1,3.1% (inactive)
8,O=c1c(-c2ccccc2)cnc2n1CCS2,-1.57% (inactive)
9,CC1(C(=O)NCc2ccccc2)CN(S(C)(=O)=O)CC(=O)N1CC(F)(F)F (centres undefined),-0.703% (inactive)
10,O=c1c2cc(-c3ccccc3)sc2nc2n1N=C(c1cccs1)CS2,61.5% (active)
11,CC(NC(=S)NNS(=O)(=O)c1ccc(C(C)(C)C)cc1)c1ccccc1 (centres undefined),2.08% (inactive)
12,COc1cc([N+](=O)[O-])ccc1NC(=S)N1CCN(c2ccccn2)CC1,0.0311% (inactive)
13,COc1cccc(CNc2nc(NCc3cccs3)nc3ccsc23)c1,27% (inactive)
14,O=C(COc1ccc([N+](=O)[O-])cc1)Nc1ccc(N2CCCC2)cc1,59.1% (active)
15,O=C(COc1ccc(/C=N/NC(=O)c2ccc(O)cc2)cc1)Nc1ccc([N+](=O)[O-])cc1,71.4% (active)
16,Cn1c(CN2CCOCC2)nc2cc(NC(=O)c3ccc(Cl)cc3)ccc21,-0.278% (inactive)
17,Cc1ccc(C(=O)O)cc1-c1ccc(/C=C2\SC(=O)N(CC(=O)Nc3ccc4c(c3)OCO4)C2=O)o1,61.2% (active)
18,OCCC#Cc1ccc(CN2CCN(Cc3ccsc3)C(CCO)C2)cc1 (centres undefined),1.89% (inactive)
19,COc1ccc(CC(=O)Nc2sc(Cc3ccccc3)c(C)c2C(N)=O)cc1,0.191% (inactive)
20,CCOCCCNS(=O)(=O)Cc1ccccc1,-0.147% (inactive)
21,CCn1ccnc1CNC(=O)CC1C(=O)NCCN1CCCc1ccccc1 (centres undefined),-2.22% (inactive)
22,CCCc1c(C)nc2scc(-c3ccc(Cl)cc3)n2c1=O,-0.6% (inactive)
23,COCCCNC(=O)C1CC(=O)N(CCc2ccccc2)C1 (centres undefined),-0.151% (inactive)

row,SMILES,inhibition
1,CCCNS(=O)(=O)c1ccc(CCC(=O)NCc2cccnc2)cc1,-0.651% (inactive)
2,COc1cc(OC)cc(C(=O)NNC(=O)Cc2cccs2)c1,1.69% (inactive)
3,CCOc1ccc(N(CC(=O)NC2CCCCCC2)S(=O)(=O)c2c(C)[nH]c(=O)[nH]c2=O)cc1,-1.41% (inactive)
4,Brc1cnc2ccccc2c1N1CCCCC1,4.39% (inactive)
5,O=S(=O)(NN=C1CCCCCCC1)c1ccc(Br)cc1,0.285% (inactive)
6,CCOC(=O)N1CCN(C(=S)Nc2ccc(C)cc2C)CC1,-1.47% (inactive)
7,O=C(Nc1cccnc1)c1cc2cc(Br)ccc2oc1=O,45.7% (inactive)
8,COc1cc(OC)cc(/C(N)=N/O)c1,0.166% (inactive)
9,C=CCn1c(=O)n(C)c2c(=O)n(C)c(=O)n(C)c21,0.217% (inactive)
10,Cn1c(=O)c(=O)n(C)c2cc(S(=O)(=O)CCC(=O)N3CCCCC3)ccc21,-0.491% (inactive)
11,CS(=O)(=O)N1CCCCC1c1cc(C(=O)NCc2ccccc2)no1 (centres undefined),-1.43% (inactive)
12,COc1ccc(CCNc2ncnc3c2nnn3Cc2ccccc2)cc1,1.88% (inactive)
13,FC(F)(F)c1ccc2c3n(nc2c1)CCN=C3c1ccc(Cl)cc1,-0.582% (inactive)
14,Cc1ccc(Cc2c(-c3ccc(Cl)cc3)nc3c4ccccc4ccn23)cc1,6.26% (inactive)
15,CN(C)C(=O)Cn1c(=O)n(S(=O)(=O)c2ccccc2)c2ccccc21,-0.0726% (inactive)
16,CC(Oc1ccc(F)cc1F)C(=O)/C=C/N(C)C (centres undefined),0.234% (inactive)
17,Cc1c(Nc2nc3ccccc3nc2NS(=O)(=O)c2cccs2)c(=O)n(-c2ccccc2)n1C,-0.947% (inactive)
18,CCOC(=O)C1CCN(C(=O)c2ccc3c(=O)n4nc(Nc5ccccc5CC)sc4nc3c2)CC1,1.95% (inactive)
19,O=C(CCCOc1ccccc1)NNC(=O)c1ccc(Cl)cc1,-0.0475% (inactive)
20,Cc1cc2c(cc1C)N(C(=O)CN1C(=O)c3ccccc3C1=O)C(C)(C)c1ssc(=S)c1-2,2.43% (inactive)
21,COc1cccc(CNC(=O)C(=O)NCCC2CCCCN2S(=O)(=O)c2ccc(C)cc2)c1 (centres undefined),0.141% (inactive)
22,CC1CCN(C(=S)c2cccc(O)c2)CC1,0.643% (inactive)
23,Cc1csc(=O)n1CC(=O)Nc1ccc(S(C)(=O)=O)cc1,0.0764% (inactive)

row,SMILES,inhibition
1,O=S(=O)(c1ccc(Cl)cc1)N1CCCN(c2ccc(C(F)(F)F)cn2)CC1,2.43% (inactive)
2,O=c1c2ccccc2nnn1CSc1nc2sc3c(c2c(=O)n1CC1CCCO1)CCC3 (centres undefined),4.21% (inactive)
3,CCOc1ccc(OCC)c(NC(=O)CSc2nnc(Cn3cnc4ccccc43)n2C)c1,-0.816% (inactive)
4,C[C@@H](C(=O)Nc1ccc2ccccc2c1)[C@@H]1C[C@@]1(C)[C@@H](NC(=O)c1cccnc1)c1ccccc1,0.267% (inactive)
5,CC(C)(Oc1ccc(Cl)cc1)C(=O)OCC(=O)NCCc1ccc(S(N)(=O)=O)cc1,-0.949% (inactive)
6,N#Cc1cc([N+](=O)[O-])ccc1Oc1cccc(/C=N/NC(=O)c2ccc(Cl)cc2)c1,0.464% (inactive)
7,O=C(CSc1ccc([N+](=O)[O-])cn1)Nc1ccc(N2CCOCC2)cc1,-0.239% (inactive)
8,Cn1c2ccccc2c(=O)c2c(=O)n(Cc3ccco3)c(COc3ccccc3)nc21,69% (active)
9,O=C(Cn1cnc2c(nnn2-c2ccccc2)c1=O)N1CCC(Cc2ccccc2)CC1,1.23% (inactive)
10,CCC(C)N(C(=O)COC(=O)c1nc(Cl)ccc1Cl)C1CCS(=O)(=O)C1 (centres undefined),-0.848% (inactive)
11,O=C(COC(=O)c1ccc([N+](=O)[O-])o1)NC12CC3CC(CC(C3)C1)C2,1.22% (inactive)
12,COc1ccc(Cc2cc(-c3ccc(F)cc3)n[nH]c2=O)cc1,0.445% (inactive)
13,O=C(CCN1C(=O)[C@@H]2Cc3ccccc3CN2C1=O)NCc1ccccc1,0.0399% (inactive)
14,C=C1c2c(Cl)ccc(O)c2C(O)=C2C(=O)[C@]3(O)C(O)=C(C(N)=O)C(=O)[C@@H](N(C)C)[C@@H]3[C@@H](O)C12 (some centres undefined),72.5% (active)
15,CCN(CC)Cc1nc2sc(C)c(C)c2c(=O)[nH]1,-1.11% (inactive)
16,CCOC(=O)c1sc2nc(C)nc(SCC(N)=O)c2c1C,-0.32% (inactive)
17,COc1ccc(OC)c(Nc2nc(-c3ccc(O)c(O)c3)cs2)c1,62.5% (active)
18,COC(=O)CN1C(C)=Nc2ccc(Br)cc2C1c1ccccc1 (centres undefined),-0.193% (inactive)
19,Cc1cccc(C)c1NC1=NC(=S)N(c2ccc(N(C)C)cc2)C1(C)C,-0.864% (inactive)
20,COC(=O)C(C)C1Sc2ccccc2NC1=O (centres undefined),0.652% (inactive)
21,COc1ccc2c(c1)c(=Cc1ccc(N(C)C)cc1)c1cc(-c3ccccc3)[n+](C)n12,96.2% (active)
22,O=c1ccc2cc(S(=O)(=O)N3CCN(c4ccccc4)CC3)ccc2o1,-2.32% (inactive)
23,CCOC(=O)Cn1c2c(c(-c3ccccc3OC)cc1=O)CCCC2,2.39% (inactive)

row,SMILES,inhibition
1,COC(=O)c1c(NC(=O)CN(c2ccc(C)c(C)c2)S(C)(=O)=O)sc2c1CCCC2,1.37% (inactive)
2,CC(C)(C)S(=O)(=O)c1ccccc1-c1noc(-c2ccccc2)c1C(N)=O,-0.802% (inactive)
3,Fc1ccccc1OCCSc1nc2ccccc2o1,1.37% (inactive)
4,Cc1ccc(N2C(=O)C3C4C=CC(CC4)C3C2=O)cc1Br (centres undefined),-1.41% (inactive)
5,Cc1cccc(NC(=O)CSc2nnc(CCCCCNC(=O)OC(C)(C)C)o2)c1C,-0.643% (inactive)
6,O=C(Cn1c(=O)n(Cc2ccco2)c(=O)c2ccccc21)NCC1CCCO1 (centres undefined),-0.056% (inactive)
7,CCN(CCn1cccn1)Cc1cn[nH]c1-c1ccc(OC)cc1F,-1.15% (inactive)
8,C[C@H](CO)N1C[C@H](C)[C@@H](CN(C)S(=O)(=O)c2ccc(Oc3ccccc3)cc2)OCc2cn(nn2)CCCC1=O,-0.314% (inactive)
9,C[C@]12CC[C@H](O)CC1=CCC1C2CC[C@@]2(C)C1CC[C@@H]2NC(=O)CCC(=O)O (some centres undefined),-0.874% (inactive)
10,O=C(CO/N=C/c1ccccc1O)NNC(=O)c1ccccc1Cl,-0.137% (inactive)
11,Cc1ccc(S(=O)(=O)CCC(=O)OCC(=O)N(C)C2CCS(=O)(=O)C2)cc1 (centres undefined),-1.13% (inactive)
12,C/C(=N\Nc1ccc(S(N)(=O)=O)cc1[N+](=O)[O-])c1cccs1,57.1% (active)
13,CCCc1ccc(-c2c(C)sc(NC(=O)c3ccnn3C)c2C#N)cc1,1.55% (inactive)
14,O=C(CN1CCN(C(=O)c2ccco2)CC1)Nc1ccc2c(c1)OCO2,-0.639% (inactive)
15,Cc1cccc(NC(=S)N(CCN(C)C)C(C)c2ccco2)c1 (centres undefined),-1.32% (inactive)
16,O=C(Nc1ccncc1)c1cc(-c2ccccn2)nc2ccc(Br)cc12,51.5% (active)
17,COc1cc(Cl)c(C)cc1NC(=O)[C@@H]1CCCN1C(=O)c1cccs1,-1.01% (inactive)
18,O=C(COC(=O)C1CC2CCCC(C1)C2=O)NC(=O)c1ccccc1 (centres undefined),-0.507% (inactive)
19,COCCNc1nc(NCc2ccc(NC(C)=O)cc2)c2sccc2n1,51.4% (active)
20,COCc1ccc(CN2CCC(Oc3ccc(C(=O)NCc4ccccn4)cc3)CC2)o1,-0.769% (inactive)
